Screens: PubChem, Johns Hopkins Ion Channel Center
In the library only some 3.5% were active in any assay of this set; here they are far more common.
MrgX1 antagonist: blocks BAM8-22 activation of human MrgX1 receptor | 310,000 compounds, 1.3% hits | AID 588676 | Q96LB2 | MRGX1-HEK293 calcium flux, Fluo-4, BAM8-22 antagonism; stronger effect = lower value | B-score at 10 µM;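 active = calcium-response B-score plate-corrected more than 3 library SD below zero, starting fluorescence within 5 deviations, no agonist response on first addition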;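 also: peak minus trough fluorescence over baseline after final BAM8-22 challenge near maximal dose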
Target sequence (Q96LB2 whole entry, looked up): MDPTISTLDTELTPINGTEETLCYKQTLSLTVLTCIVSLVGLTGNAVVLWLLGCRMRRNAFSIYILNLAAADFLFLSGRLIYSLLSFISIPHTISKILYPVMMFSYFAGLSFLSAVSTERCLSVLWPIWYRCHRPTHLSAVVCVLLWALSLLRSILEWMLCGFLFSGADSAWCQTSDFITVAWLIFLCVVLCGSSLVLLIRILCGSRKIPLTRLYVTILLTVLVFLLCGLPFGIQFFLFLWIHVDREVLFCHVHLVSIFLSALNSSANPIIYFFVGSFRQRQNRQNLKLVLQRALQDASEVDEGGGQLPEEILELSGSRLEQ
MrgX1 allo act: human MrgX1 positive allosteric modulation, primary screen; Q96LB2; MrgX1-HEK293, Fluo-4 calcium flux, FDSS; stronger effect = higher value; B-score at 10 µM; 310,000 compounds, 0.63% hits; AID 588675;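 active = plate-corrected calcium response at least 3 library SD above typical, normal starting fluorescence, not activating the receptor alone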;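 also: compound read alongside a low EC10 to EC30 dose of BAM8-22 agonist; peak minus trough fluorescence over baseline measured at the second addition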
RGS4 block: human RGS4 inhibition; P49798; HEK293 M3R/RGS4 inducible, Fluo-4 calcium flux; stronger effect = higher value; triggered by carbachol at its EC20; B-score at 10 µM; 310,000 compounds, 0.45% hits;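 active = B-score, a plate-corrected calcium signal, over three deviations above library mean, with baseline fluorescence within five deviations of library mean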;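 also: RGS4 expression induced by doxycycline in cells with stable M3 receptor; B-score is computed from the integrated fluorescence ratio over baseline after carbachol; higher B-score means a larger calcium signal and so more RGS4 inhibition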
Target sequence (P49798 whole entry, looked up): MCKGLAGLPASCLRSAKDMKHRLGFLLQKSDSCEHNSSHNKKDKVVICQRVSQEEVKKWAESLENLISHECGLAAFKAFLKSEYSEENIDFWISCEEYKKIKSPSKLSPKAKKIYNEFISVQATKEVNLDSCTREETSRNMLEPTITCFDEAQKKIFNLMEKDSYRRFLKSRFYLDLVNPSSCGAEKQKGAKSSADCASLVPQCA
MrgX1 ag: activates human MrgX1 receptor signaling; MrgX1-HEK293 cells, Fluo-4 calcium fluorescence, agonist mode; stronger effect = higher value; 310,000 compounds, 0.44% hits; Q96LB2; B-score at 10 µM;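 active = calcium response B-score plate-corrected fluorescence ratio at least 3 library SD, with starting fluorescence B-score inside 5 SD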
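Assay system: stable human MrgX1 HEK293 cell line. Quantity: 15,000 cells per well. Schedule: cells plated overnight, dye loaded 0.5 h 37 °C, 0.5 h room temperature. Detection: Fluo-4 NW calcium-flux fluorescence, kinetic read. Read-out basis: peak-minus-minimum fluorescence over baseline, converted to B scores. Control set: positive and negative control wells on each plate.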
RGS4 act: RGS4 potentiation or activation | B-score at 10 µM | 310,000 compounds, 0.92% hits | AID 463111 | HEK293 M3R/inducible RGS4, carbachol calcium flux Fluo4; stronger effect = lower value;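 active = B-score of the integrated calcium signal more than 4 SD below the library mean, with starting fluorescence not abnormally high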;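 also: negative B-score means reduced calcium response which marks RGS4 activation or potentiation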
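System – HEK293 FlpIn-TREx cells, stable M3R, doxycycline-inducible RGS4 · Reagent – ECmax carbachol challenge · Times – compound preincubation 20 min at room temperature before agonist · Technique – Fluo4 fluorescence kinetic imaging of calcium · Measure – B score of integrated Fluo4 ratio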
An asterisk follows results filed as active; i = inactive; . = no result given.

SMILES	MrgX1 antagonist	MrgX1 allo act	RGS4 block	MrgX1 ag	RGS4 act
COc1ccc(Nc2nc(N)c([N+](=O)[O-])c(NC3CCCCC3)n2)cc1	i	i	i	i	-9.4*
Cc1c(NC(=O)Cc2noc3ccccc23)cccc1[N+](=O)[O-]	i	i	i	i	i
O=[N+]([O-])c1cccc(C2CC(c3ccccc3)=NN2c2ccccc2)c1 (stereo not given)	-7.6*	i	i	i	i
COc1cccc(NC(=O)CNC(=O)c2ccc(F)cc2)c1	i	i	.	i	.
COCCn1c(Cc2ccccc2)nnc1SCC(=O)N1CCCCC1C (stereo not given)	-8.2*	i	i	i	i
CN(C)c1ccc(/C=C/c2cc[n+](C)cc2)cc1	i	i	i	37*	i
O=C(Nc1sc2c(c1C(=O)O)CCC2)c1cccs1	i	i	i	i	i
COc1ccc(NC(=O)c2ccc(NC(=O)c3cccs3)cc2)cc1	i	i	i	i	i
Cc1onc(-c2cccc(Cl)c2Cl)c1C(=O)O/N=C(\N)c1ccc([N+](=O)[O-])o1	i	i	i	i	-8.7*
COc1ccccc1NC(=S)N/N=C/c1cccc(C)c1	i	i	i	i	i
O=C(Nc1ccc(NC(=O)c2ccc(Cl)c(S(=O)(=O)N3CCOCC3)c2)cc1)c1ccccc1	i	i	i	i	i
Cc1ccc(NC(=O)/C(C#N)=C(\N)C(Cl)(Cl)Cl)nc1	i	i	i	28*	i
Cn1cccc1/C=C1\CCC/C(=C\c2cccn2C)C1=O	i	i	i	38*	i
Cc1occc1-c1nnc(SCC(=O)N2CCOCC2)n1CCc1ccccc1	i	i	i	i	-7.3*
CCOc1ccc(NC(=O)CN(C)C(=O)c2cn(-c3ccccc3)nc2-c2cccs2)cc1OCC	i	i	i	i	i
Cc1oc(-c2cccc(Cl)c2)nc1CN1CCCC(C(=O)NC(C)c2ccc3c(c2)OCCO3)C1 (stereo not given)	i	i	i	i	-7*
COc1ccccc1NC(=S)N(C(C)C)C(C)c1ccccn1 (stereo not given)	i	i	i	i	i
COc1ccccc1NC(=O)C1=C(C)Nc2nc(-c3ccc(N(C)C)cc3)nn2C1c1ccncc1 (stereo not given)	i	i	.	i	.
Cc1cc(NS(=O)(=O)c2ccc(NC(=O)COc3ccc(Cl)c(C)c3)cc2)no1	.	.	i	.	i
CC[N+](CC)(CC)CCOc1ccc(/C=C/c2ccccc2)cc1	-5.1*	i	.	i	.
COc1ccc(-c2cc(N)n(S(=O)(=O)c3c(F)c(F)c(F)c(F)c3F)n2)cc1OC	-6.9*	i	i	i	i
Cc1csc(N/N=C/c2c(F)cccc2Cl)n1	i	9.8*	i	i	i
C=CCNCc1cc(=O)n2c(-c3ccccc3)csc2n1	i	i	i	i	-8.8*
CCN(C(=O)c1cccc(NC(=O)c2ccccc2)c1)C1CCCCC1	i	i	i	i	i
CN1C(C(=O)NCc2ccccc2)CC2Cn3c(nc4cc5ccccc5cc43)C21 (stereo not given)	i	i	i	i	i
SMILES	MrgX1 antagonist	MrgX1 allo act	RGS4 block	MrgX1 ag	RGS4 act
COc1cc(/C=C2/N=C(c3ccccc3)OC2=O)c(F)cc1OCc1ccccc1	-4.9*	i	i	i	i
COc1ccc(C(=O)COC(=O)CCNS(=O)(=O)c2ccccc2)cc1Br	-5.6*	i	i	i	i
Cc1ccc(Nc2ncccc2C(=O)NCc2cccs2)c(C)c1	i	i	i	i	i
Cc1cccc(NC(=O)CSc2nc(N)cc(N)n2)c1	i	i	i	i	i
CCOc1ccc(CC(=O)Nc2cc(=O)n(C)c(=O)n2C)cc1	i	i	i	i	i
O=C(NC(=S)N1CCN(c2ccccc2)CC1)c1c(F)cccc1F	i	i	i	i	i
CCC(C(=O)OCC(=O)Nc1cccc(C(C)=O)c1)c1ccccc1 (stereo not given)	i	i	i	i	i
O=c1c2c([N+](=O)[O-])cc([N+](=O)[O-])cc2sn1Cc1ccccc1	i	i	i	37*	i
COc1ccc(Cl)cc1S(=O)(=O)Nc1noc2ccccc12	i	i	i	i	i
COc1ccc(N2CCN(C(=O)C3(S(=O)(=O)c4ccc(C)cc4)CC3)CC2)cc1	i	i	i	i	i
Cc1nn(Cc2ccc(Cl)cc2)c(C)c1NC(=O)CSc1n[nH]c(C)c1[N+](=O)[O-]	-4.8*	i	i	i	i
Cc1ccccc1SCC(=O)OCC(=O)Nc1sccc1C(N)=O	i	i	i	i	i
COc1ccc(C)cc1N/C(N)=N/c1nc(C)cc(C)n1	i	i	i	i	i
CCCCCN(C(=O)CCC(=O)OCC(=O)N1CCCCC1)c1c(N)n(CCCC)c(=O)[nH]c1=O	i	i	i	i	i
COCc1c(C#N)c(NCCc2ccccc2)nc(C)c1[N+](=O)[O-]	-6.3*	i	i	i	i
CC(C)c1ccc2c(c1)C(N1CCNCC1)Cc1ccc(F)cc1S2 (stereo not given)	i	i	i	i	-8.7*
CCCN(CCC)S(=O)(=O)c1ccc(C(=O)OCCN2C(=O)c3cccc4c(N5CCOCC5)ccc(c34)C2=O)cc1	i	i	i	i	-8.7*
COc1cc(OC)c(OC)cc1/C=C1\Oc2cc(OS(C)(=O)=O)ccc2C1=O	-7.4*	i	i	i	i
O=C(O)Cc1sc(N/N=C\c2ccccc2)nc1-c1ccccc1	-6.2*	i	i	i	i
CCC1=NN2C(=N)/C(=C/c3ccc(OS(=O)(=O)c4ccc(C)cc4)c(OC)c3)C(=O)N=C2S1	i	i	i	i	i
Cc1c(C(=O)N(C)C2CCCCC2)sc2ncnc(N3CCN(c4ccccc4F)CC3)c12	i	i	i	i	i
O=C(CSc1nc2ccccc2c(=O)n1-c1ccc(F)cc1F)c1c[nH]c2ccccc12	-5.1*	i	i	i	i
O=C(CCc1nnc(-c2ccccc2)o1)NCc1c(F)cccc1F	i	i	i	i	i
